The source made the active and inactive calls.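 How the source made its calls: active means compounds blocking BCL-xL binding with IC50 of 10 µM or lower; inactive means the rest.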
Biological target: Bcl-2-like protein 1 (Homo sapiens) (UniProt Q07817)
Test: Bcl-xL binding to Bim BH3 peptide, probe test – biochemical, fluorescence polarization, probe report, counter-screen for MCL1-BIM inhibitor project, late-stage follow-up (AID 624411)
Details: GST-BCL-xL / FITC-Bim BH3 fluorescence polarization
Method in brief: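 Test system: purified GST-Bcl-xL fusion protein, human Bcl-xL; Medium: PBS with 0.001% Brij; Timing: compound incubation 20 min at room temperature; Detection: fluorescence polarization in millipolarization (mP) units.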

Bcl-2-like protein 1 (Homo sapiens), sequence (Q07817 whole entry, looked up): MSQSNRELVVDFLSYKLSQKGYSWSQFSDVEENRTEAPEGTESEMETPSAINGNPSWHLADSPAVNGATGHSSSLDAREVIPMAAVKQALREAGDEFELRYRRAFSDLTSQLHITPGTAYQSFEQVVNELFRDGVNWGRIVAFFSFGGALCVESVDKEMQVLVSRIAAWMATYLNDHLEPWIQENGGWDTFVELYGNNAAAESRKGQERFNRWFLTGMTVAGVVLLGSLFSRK

IC50: > 40 µM (inactive)
Compound: CCN1CCN(C(c2ccc(C(F)(F)F)cc2)c2ccc3cccnc3c2O)CC1 (stereo unspecified)

— PubChem BioAssay AID624411 (The Scripps Research Institute Molecular Screening Center, 2012)
